Results taken from PubChem BioAssay.
Calls of active or inactive are those of the source.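 The calls were made as follows, unless noted: active = viability loss from added drug above about 55%, and viability with drug at most 40%, in both replicates (limit read from the data, passing the limit was not always enough); inconclusive = both conditions met in only one replicate; inactive = neither replicate meets both conditions.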

How the values were obtained:
[1] = Her2 expression decrease, cell viability multiplex – SKBR3 breast tumor cells, AlphaScreen, ATP viability, primary screen (AID 461;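 active = Her2 level under about 52% in both replicate screens, with viability over 70% of control, limit read from the data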;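 as to Her2 level: lower value means less Her2 protein in the cells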;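 as to viability: percent of carrier control wells set as 100% viability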); conditions: SKBR3 Her2 protein level, 18-24 h, measured here: SKBR3 viability, ATP luminescence, at 10 µM
[2] = molecular target: Receptor tyrosine-protein kinase erbB-2 (Homo sapiens) (UniProt P04626); test: as above; conditions: 18-24 h, at 10 µM, stronger effect = lower value
[3] = reduced viability of SK-BR-3 breast cancer cells – cell-based, 24 h, human, pilot screen (AID 572;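 active = viability at or below 10% of carrier control in both of two separate runs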;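 also: compound exposure lasted between 18 and 24 h rather than exactly 24 h; 100% = carrier-treated control wells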); conditions: SK-BR-3 viability, CellTiter-Glo luminescence, at 10 µM, stronger effect = lower value
[4] = HUVEC growth inhibition – cell-based, human, primary screen (AID 575;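 active = viability at or below 30% in both replicate assays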;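 also: 100% = median of untreated cell wells with 0.1% DMSO on each plate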); conditions: HUVEC proliferation, CellTiter-Glo luminescence, 72 h; at 10 µM; stronger effect = lower value
In short: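 Assay system: Primary human umbilical vein endothelial cells | Quantity: 1250 cells per well | Medium: Supplemented EBM, 2% fetal bovine serum | Detection: CellTiter-Glo luminescence measuring cellular ATP | Read-out: % viability vs DMSO wells | Plate: Collagen-coated 384-well format | Times: 72 h exposure, 37 °C, 5% CO2, 30 min RT equilibration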

[5] = H69AR cell proliferation blockers – human, duplicate replicates, primary screen (AID 580;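 active = viability at or under a set limit in both replicates, limit being median viability minus 3 SD, cut at about 48% in these data, passing the limit was not always enough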;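 also: 100% = mean luminescence of untreated wells and 0% = no signal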); conditions: H69AR lung tumor cells viability, ATP luminescence, 72 h; at 10 µM; stronger effect = lower value
[6] = MRP1 drug-resistance reversers in H69AR cells – cell-based, doxorubicin co-treatment, pilot screen (AID 601); conditions: CellTiter-Glo, 72 h, at 10 µM; for differential viability (reversal): stronger effect = higher value
[7] = yeast transport mutant growth inhibition pilot in 384-well plates, post-Golgi transport modulator project (AID 636; in the data active = inhibition above about 31%); conditions: absorbance 615 nm, about 18 h, stronger effect = higher value
[8] = growth suppression of yeast trafficking mutant, preliminary HTS, modulators of trafficking downstream of Golgi apparatus project, 1536-format plate, OD 615 nm (AID 637; in the data active = inhibition above about 30%); conditions: yeast transport mutant growth, absorbance 615 nm, 18 h; stronger effect = higher value
[9] = H69AR cells + 2 uM doxorubicin, measured here: viability with 2 uM doxorubicin, stronger effect = lower value
[10] = H69AR cells, compound alone cytotoxicity

Receptor tyrosine-protein kinase erbB-2 (Homo sapiens), sequence (P04626 whole entry, looked up): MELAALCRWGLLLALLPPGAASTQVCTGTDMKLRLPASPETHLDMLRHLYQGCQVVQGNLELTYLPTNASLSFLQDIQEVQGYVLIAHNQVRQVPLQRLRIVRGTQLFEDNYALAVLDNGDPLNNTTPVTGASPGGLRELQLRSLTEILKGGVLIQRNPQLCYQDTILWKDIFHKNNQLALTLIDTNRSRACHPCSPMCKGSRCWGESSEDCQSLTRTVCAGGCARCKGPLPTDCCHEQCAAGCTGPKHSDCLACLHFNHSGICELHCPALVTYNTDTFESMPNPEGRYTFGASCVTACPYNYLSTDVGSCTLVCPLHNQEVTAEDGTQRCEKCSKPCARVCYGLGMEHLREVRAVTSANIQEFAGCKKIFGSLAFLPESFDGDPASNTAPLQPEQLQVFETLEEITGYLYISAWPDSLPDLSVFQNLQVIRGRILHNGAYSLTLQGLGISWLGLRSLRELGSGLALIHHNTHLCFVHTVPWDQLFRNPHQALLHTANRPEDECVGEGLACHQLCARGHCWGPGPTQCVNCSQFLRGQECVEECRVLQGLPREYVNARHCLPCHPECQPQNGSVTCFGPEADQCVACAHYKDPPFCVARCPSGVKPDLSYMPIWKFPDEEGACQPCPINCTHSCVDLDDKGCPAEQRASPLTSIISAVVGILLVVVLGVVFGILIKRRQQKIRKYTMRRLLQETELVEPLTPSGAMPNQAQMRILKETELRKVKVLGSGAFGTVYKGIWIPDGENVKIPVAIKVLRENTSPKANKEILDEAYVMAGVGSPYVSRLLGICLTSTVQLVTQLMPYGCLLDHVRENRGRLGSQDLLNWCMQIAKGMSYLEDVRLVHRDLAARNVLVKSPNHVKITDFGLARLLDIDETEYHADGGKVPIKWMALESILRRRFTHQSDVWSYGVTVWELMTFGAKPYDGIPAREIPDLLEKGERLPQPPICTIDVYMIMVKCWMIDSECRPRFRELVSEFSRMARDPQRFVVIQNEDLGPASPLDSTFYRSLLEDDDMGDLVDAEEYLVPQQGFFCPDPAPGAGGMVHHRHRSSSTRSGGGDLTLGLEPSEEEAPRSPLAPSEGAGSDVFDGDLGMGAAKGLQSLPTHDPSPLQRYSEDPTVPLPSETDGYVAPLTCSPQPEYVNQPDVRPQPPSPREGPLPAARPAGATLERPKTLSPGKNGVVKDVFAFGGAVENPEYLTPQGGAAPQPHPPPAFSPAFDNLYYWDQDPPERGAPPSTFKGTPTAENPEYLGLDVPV

SMILES	viability [1]	Her2 level [2]	viability [3]	viability [4]	viability [5]	differential viability (reversal) ([6]; H69AR cells + 2 uM doxorubicin)	viability [6, 9]	viability [6, 10]	inhibition [7]	inhibition [8]
CCCCOC(=O)C1=C(C)Nc2ncnn2C1c1cccc(OC)c1OC (stereo not given)	81.5%	65.5% (inactive)	81.5% (inactive)	95% (inactive)	88.5% (inactive)	7.84% (inactive)	80.7%	88.5%	-5.13% (inactive)	-3.33% (inactive)
Cc1ccc(S(=O)(=O)N2CCN(C(=O)CSc3nnnn3C)C2)cc1	110%	104% (inactive)	110% (inactive)	85.3% (inactive)	102% (inactive)	1.78% (inactive)	101%	102%	-0.66% (inactive)	0.17% (inactive)
CC1(C)OC(=O)N(c2cccnc2)C1(C)O (stereo not given)	117%	83% (inactive)	117% (inactive)	100% (inactive)	91.5% (inactive)	11.6% (inactive)	80%	91.5%	-5.6% (inactive)	3.02% (inactive)
O=C(O)c1ccc2noc(-c3ccccc3)c2c1	127%	106% (inactive)	127% (inactive)	86.9% (inactive)	97.8% (inactive)	5.36% (inactive)	92.4%	97.8%	-4.74% (inactive)	-4% (inactive)
COc1ccc(-c2noc(CN3C(=O)c4ccccc4C3=O)n2)cc1	102%	108% (inactive)	102% (inactive)	97.5% (inactive)	102% (inactive)	5.23% (inactive)	96.4%	102%	-0.92% (inactive)	11.3% (inactive)
O=C1COc2ccc(C(=O)COC(=O)CCc3ccc(S(=O)(=O)N4CCOCC4)cc3)cc2N1	105%	98% (inactive)	105% (inactive)	80.3% (inactive)	79% (inactive)	-10.4% (inactive)	89.4%	79%	2.69% (inactive)	1.67% (inactive)
CCOC(=O)C1CCN(Cc2ccc(C(=O)OC)cc2)CC1	93.5%	106% (inactive)	93.5% (inactive)	87% (inactive)	87.4% (inactive)	4.25% (inactive)	83.2%	87.4%	-4.08% (inactive)	-1.8% (inactive)
CC1Cc2ccccc2N1C(=O)c1cccnc1 (stereo not given)	121%	91.5% (inactive)	121% (inactive)	92.8% (inactive)	98.1% (inactive)	2.02% (inactive)	96%	98.1%	-2.21% (inactive)	-0.16% (inactive)
Cc1ccccc1-c1nc2ccccc2c(=O)n1C1CCS(=O)(=O)C1 (stereo not given)	96.5%	91.5% (inactive)	96.5% (inactive)	108% (inactive)	90.3% (inactive)	-9.98% (inactive)	100%	90.3%	0.26% (inactive)	0.97% (inactive)
CSc1ccccc1C(=O)NC1CC2CCC1C2 (stereo not given)	102%	89.5% (inactive)	102% (inactive)	92.9% (inactive)	94.8% (inactive)	7.59% (inactive)	87.2%	94.8%	-5.33% (inactive)	5.65% (inactive)
COc1ccc(CCNS(=O)(=O)c2ccc3c(c2)CCN3C(=O)CCC(=O)O)cc1OC	104%	89% (inactive)	104% (inactive)	88.6% (inactive)	94.1% (inactive)	4.3% (inactive)	89.8%	94.1%	-2.37% (inactive)	-4.91% (inactive)
CC1CCCN(c2ccc(C(=O)NCc3cccs3)cn2)C1 (stereo not given)	98.5%	89.5% (inactive)	98.5% (inactive)	96.1% (inactive)	82.8% (inactive)	4.85% (inactive)	77.9%	82.8%	-0.91% (inactive)	-2.86% (inactive)
CCOC(=O)c1sc2nc(SCC#N)n(CCCN3CCCC3=O)c(=O)c2c1C	80.5%	73% (inactive)	80.5% (inactive)	68% (inactive)	75.8% (inactive)	-8.2% (inactive)	84%	75.8%	-5% (inactive)	-1.48% (inactive)
O=C(NC1CCCCCC1)C1CCCN(S(=O)(=O)c2cccs2)C1 (stereo not given)	90%	118% (inactive)	90% (inactive)	101% (inactive)	105% (inactive)	17.6% (inactive)	87.8%	105%	-0.92% (inactive)	-6.5% (inactive)
Cc1sc2nc(SCC(=O)Nc3c(C)n(C)n(-c4ccccc4)c3=O)n(C)c(=O)c2c1C	102%	95.5% (inactive)	102% (inactive)	95.4% (inactive)	97.3% (inactive)	1.12% (inactive)	96.2%	97.3%	0% (inactive)	1.15% (inactive)
O=C(CSc1nc2ccccc2nc1SCC(=O)N1CCOCC1)N1CCOCC1	100%	98% (inactive)	100% (inactive)	110% (inactive)	95.7% (inactive)	1.15% (inactive)	94.5%	95.7%	-1.03% (inactive)	0.17% (inactive)

SMILES	viability [1]	Her2 level [2]	viability [3]	viability [4]	viability [5]	differential viability (reversal) ([6]; H69AR cells + 2 uM doxorubicin)	viability [6, 9]	viability [6, 10]	inhibition [7]	inhibition [8]
CN1CCN(c2nc3c(c(=O)[nH]c(=O)n3C)n2CCOc2ccccc2)CC1	75.5%	85.5% (inactive)	75.5% (inactive)	80.1% (inactive)	92.2% (inactive)	0.615% (inactive)	91.5%	92.2%	-6.49% (inactive)	2.62% (inactive)
CCOc1ccc2[nH]cc(C(=O)N3CCN(CC)CC3)c(=O)c2c1	98%	104% (inactive)	98% (inactive)	91.2% (inactive)	89.6% (inactive)	-14.2% (inactive)	104%	89.6%	2.67% (inactive)	19% (inactive)
COc1ccc(Cc2nnc3n2N=C(c2cc4ccccc4o2)CS3)cc1OC	77%	79.5% (inactive)	77% (inactive)	64.4% (inactive)	35% (active)	-20% (inactive)	55%	35%	-7.03% (inactive)	-0.67% (inactive)
CCN(CC)S(=O)(=O)c1ccc(C(=O)N2CCN=C2SCc2cccnc2)cc1	82.5%	95.5% (inactive)	82.5% (inactive)	79.7% (inactive)	84.5% (inactive)	-3.98% (inactive)	88.5%	84.5%	-3.38% (inactive)	-3.02% (inactive)
COc1ccc(NC(=O)C23CCC(C)(C(=O)C2)C3(C)C)cc1 (stereo not given)	92.5%	102% (inactive)	92.5% (inactive)	105% (inactive)	102% (inactive)	2.21% (inactive)	99.3%	102%	-1.07% (inactive)	0.48% (inactive)
Cn1c(=O)cc(OCC(=O)NCCCN2CCN(Cc3ccccc3)CC2)c2ccccc21	90.5%	104% (inactive)	90.5% (inactive)	81.3% (inactive)	103% (inactive)	17.9% (inactive)	84.8%	103%	-0.93% (inactive)	-7.87% (inactive)
CCOc1cc2oc(=O)c3c(c2cc1Cl)CCC3	106%	96% (inactive)	106% (inactive)	102% (inactive)	85.6% (inactive)	8.13% (inactive)	77.5%	85.6%	-3.84% (inactive)	2.38% (inactive)
Cc1ccnc(N2CCN(C(=O)CSc3nc4ccccc4nc3N3CCCCC3)CC2)c1	109%	70.5% (inactive)	109% (inactive)	62% (inactive)	92.7% (inactive)	9.7% (inactive)	83%	92.7%	-3.03% (inactive)	-2.83% (inactive)
Cc1ccc(C2/C(=C(/O)c3cnn(-c4ccccc4)c3C)C(=O)C(=O)N2CCN2CCOCC2)o1 (stereo not given)	77.5%	79% (inactive)	77.5% (inactive)	112% (inactive)	85% (inactive)	7.89% (inactive)	77.1%	85%	-4.61% (inactive)	-1.09% (inactive)
CCn1c(SCC(=O)Nc2cc(C)on2)nc2sc3c(c2c1=O)CCCC3	91%	76.5% (inactive)	91% (inactive)	84.5% (inactive)	12.6% (active)	2.02% (inactive)	10.6%	12.6%	-4.93% (inactive)	7.78% (inactive)
Cc1csc(NC(=O)CCS(=O)(=O)c2ccc(Br)cc2)n1	99.5%	96.5% (inactive)	99.5% (inactive)	82.5% (inactive)	73% (inactive)	-2.92% (inactive)	75.9%	73%	-0.81% (inactive)	22.7% (inactive)
CCN1CCN(CCNC(=O)c2cn(C(C)c3ccccc3F)nn2)CC1 (stereo not given)	122%	98.5% (inactive)	122% (inactive)	82.3% (inactive)	96.4% (inactive)	8.63% (inactive)	87.8%	96.4%	-2.73% (inactive)	-4.6% (inactive)
COCCn1c(CN(Cc2ccccc2)Cc2ccccc2)nc2c1c(=O)n(C)c(=O)n2C	81%	96% (inactive)	81% (inactive)	81.2% (inactive)	81.2% (inactive)	-11.8% (inactive)	93%	81.2%	-1.87% (inactive)	1.5% (inactive)
CC(C)CN(CC(C)C)C(=O)C12CCC(C)(C(=O)C1)C2(C)C (stereo not given)	74%	103% (inactive)	74% (inactive)	110% (inactive)	96.8% (inactive)	12.3% (inactive)	84.4%	96.8%	1.33% (inactive)	-7.62% (inactive)
CCN1CCN(c2nc(-c3cccnc3)nc3ccccc23)CC1	89%	94.5% (inactive)	89% (inactive)	101% (inactive)	88.6% (inactive)	-2.89% (inactive)	91.5%	88.6%	-3.16% (inactive)	-0.63% (inactive)
